These results are taken from PubChem BioAssay AID1748 (Sanford-Burnham Center for Chemical Genomics, 2009).

The source made the active and inactive calls.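 How the source made its calls: active means Cell killing by compound with TRAIL above both separate effects added together, at all three tested doses; inactive means the rest.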

The assay deals with MCF7 TRAIL potentiation, ATPlite luminescence, 24 h. Description: sensitizers of TRAIL-resistant MCF7 to apoptosis – cell-based, ATPlite luminescence, 24 h, confirmation (AID 1748). To be noted: stronger effect = higher value. Summed up: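 Material: TRAIL-resistant MCF7 cells / Signal: ATPlite luminescence / Reagent: TRAIL / Dosing: compound at 1.25 to 5 µM final concentration / Timing: 24 h settling, 4 h compound pretreatment, 24 h TRAIL exposure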

Setting [1] is: compound alone 1.25 uM, at 1.25 µM.
The mark [2] stands for this setting: compound alone 2.5 uM, at 2.5 µM.
Where [3] appears, read: compound alone, no TRAIL, at 5 µM.
[4] abbreviates: compound plus TRAIL 1.25 uM, at 1.25 µM.
Where [5] appears, read: compound plus TRAIL 2.5 uM, at 2.5 µM.

Take `CCSc1nc(-c2ccccc2)nc(C(Cl)Cl)n1`: the cytotoxicity with TRAIL by setting is: (at 5 µM) 72%; under setting [4], 44%; under setting [5], 52%. For the same compound, the cytotoxicity runs as follows: under setting [1], 0%; under setting [2], 0%; under setting [3], 28%.
Consider `CSc1nc(-c2ccccc2)nc(C(Cl)Cl)n1`, for which the cytotoxicity with TRAIL was 82% (inactive) (at 5 µM), 55% under setting [4] and 74% under setting [5]. Moreover, the cytotoxicity turned out to be 0% under setting [1], 36% under setting [2] and 55% under setting [3].
Regarding `CSc1nc(-c2ccc(C)cc2)nc(C(Cl)Cl)n1`, the cytotoxicity with TRAIL is 57% (inactive) (at 5 µM), 37% under setting [4] and 48% under setting [5]. For the same compound, the cytotoxicity runs as follows: under setting [1], 0%; under setting [2], 8%; under setting [3], 26%.
